The structures appear in SMILES notation. Some results are limits rather than exact numbers.

This note sets out measurements from ChEMBL document CHEMBL4038273, “MAO enzymes inhibitory activity of new benzimidazole derivatives including hydrazone and propargyl side chains” (Eur J Med Chem, 2017).

The subject of series [1] is Salmonella typhimurium. The series can be described thus: Genotoxicity in Salmonella typhimurium TA100 assessed as increase in number of revertants at 0.156 mg/ml in absence of aroclor-1254-induced Sprague-Dawley rat liver microsomal S9 fraction by Ames-MPF assay relative to baseline. In kind it is toxicity. To be noted: salmonella enterica subsp. enterica serovar typhimurium, microsomes. The procedure, abridged:
(§1)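 AmesMPF 98/100 fluctuation format with S. typhimurium TA98 (frameshift) and TA100 (base-pair substitution), run with and without S9. Compounds were made up in DMSO at 0.156–5 mg/mL, six levels; solvent control was 4% DMSO. With S9, positive controls were 2-aminoanthracene at 1 µg/mL (TA98) and 2.5 µg/mL (TA100). Wells turned yellow by pH drop were scored positive. Fold over baseline is mean positive wells divided by (zero-dose mean + 1 SD). Student's t-test, p<0.05.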

The test system of series [2] is Salmonella typhimurium. The series can be described thus: Genotoxicity in Salmonella typhimurium TA98 assessed as increase in number of revertants at 0.3125 mg/ml in absence of aroclor-1254-induced Sprague-Dawley rat liver microsomal S9 fraction by Ames-MPF assay relative to baseline. Type of series: toxicity. Particulars: salmonella enterica subsp. enterica serovar typhimurium, microsomes. The procedure, abridged:
as §1
(Liver microsomes are a subcellular fraction often used to study metabolism.)

In series [3] the test system is Salmonella typhimurium. In words: Genotoxicity in Salmonella typhimurium TA100 assessed as increase in number of revertants at 0.625 mg/ml in presence of aroclor-1254-induced Sprague-Dawley rat liver microsomal S9 fraction by Ames-MPF assay relative to baseline. Type of series: toxicity. Particulars: salmonella enterica subsp. enterica serovar typhimurium, microsomes. The procedure, abridged: as §1

The test system of another series is NIH3T3. In words: Cytotoxicity against mouse NIH/3T3 cells by MTT assay. In kind it is cell-based. Summed up: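 NIH/3T3 mouse embryonic fibroblasts seeded at 1x10^4 cells per well and grown per supplier recommendations. Compounds tested over 0.0316-1000 µM by MTT reduction to formazan; IC50 determined.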
The test system of series [4] is Salmonella typhimurium. In words: Genotoxicity in Salmonella typhimurium TA100 assessed as increase in number of revertants at 0.625 mg/ml in absence of aroclor-1254-induced Sprague-Dawley rat liver microsomal S9 fraction by Ames-MPF assay relative to baseline. Type of series: toxicity. To be noted: salmonella enterica subsp. enterica serovar typhimurium, microsomes. Summed up:
as §1

Series [5] deals with Salmonella typhimurium. The series can be described thus: Genotoxicity in Salmonella typhimurium TA100 assessed as increase in number of revertants at 1.25 mg/ml in presence of aroclor-1254-induced Sprague-Dawley rat liver microsomal S9 fraction by Ames-MPF assay relative to baseline. Type of series: toxicity. Particulars: salmonella enterica subsp. enterica serovar typhimurium, microsomes. Summed up:
as §1

Series [6] concerns the target T1, Amine oxidase [flavin-containing] A (Homo sapiens, UniProt P21397).
T1 sequence (P21397 whole entry): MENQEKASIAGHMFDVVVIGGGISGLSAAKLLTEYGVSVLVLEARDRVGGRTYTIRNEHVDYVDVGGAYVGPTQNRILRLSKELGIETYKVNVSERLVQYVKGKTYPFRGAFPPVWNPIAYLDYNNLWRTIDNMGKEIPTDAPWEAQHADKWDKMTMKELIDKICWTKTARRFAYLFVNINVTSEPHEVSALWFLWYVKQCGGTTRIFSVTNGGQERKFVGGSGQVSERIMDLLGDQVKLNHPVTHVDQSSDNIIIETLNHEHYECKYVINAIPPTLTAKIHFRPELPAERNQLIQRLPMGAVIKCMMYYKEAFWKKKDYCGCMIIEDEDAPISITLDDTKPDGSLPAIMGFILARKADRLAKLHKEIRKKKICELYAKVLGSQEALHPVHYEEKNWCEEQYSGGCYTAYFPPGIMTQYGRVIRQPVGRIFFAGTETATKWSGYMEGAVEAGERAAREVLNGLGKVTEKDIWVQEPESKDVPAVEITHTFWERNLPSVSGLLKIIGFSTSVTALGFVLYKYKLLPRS
In words: Inhibition of recombinant human MAO-A expressed in baculovirus infected BTI insect cells using tyramine as substrate pretreated for 30 mins followed by substrate addition incubated for 30 mins measured at 5 mins interval by horse-radish peroxidase/amplex red-based fluorometric method. Summed up: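 Recombinant hMAO-A (0.5 U/mL stock) or hMAO-B (0.64 U/mL stock) in phosphate buffer, preincubated with inhibitor (solutions 10^-3 to 10^-9 M in 2% DMSO) for 30 min at 37°C. Background-subtracted against DMSO control; quadruplicate.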

Series [7] addresses T2, Amine oxidase [flavin-containing] B (Homo sapiens, UniProt P27338).
T2 sequence (P27338 whole entry): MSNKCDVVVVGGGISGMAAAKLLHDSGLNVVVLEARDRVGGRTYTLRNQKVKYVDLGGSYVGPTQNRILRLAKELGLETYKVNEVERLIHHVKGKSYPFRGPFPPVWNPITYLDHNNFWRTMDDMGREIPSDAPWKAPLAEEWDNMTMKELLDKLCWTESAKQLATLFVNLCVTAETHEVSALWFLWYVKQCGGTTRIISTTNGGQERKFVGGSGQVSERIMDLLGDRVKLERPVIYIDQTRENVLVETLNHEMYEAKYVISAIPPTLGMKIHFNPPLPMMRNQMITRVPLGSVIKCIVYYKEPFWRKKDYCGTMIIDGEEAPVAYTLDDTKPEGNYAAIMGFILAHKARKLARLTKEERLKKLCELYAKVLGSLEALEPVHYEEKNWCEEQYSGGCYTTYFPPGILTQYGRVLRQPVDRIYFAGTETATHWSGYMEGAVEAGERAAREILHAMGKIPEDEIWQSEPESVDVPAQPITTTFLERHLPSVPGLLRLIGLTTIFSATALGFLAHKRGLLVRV
The series can be described thus: Non-competitive inhibition of recombinant human MAO-B expressed in baculovirus infected BTI insect cells using varying levels of tyramine as substrate pretreated for 30 mins followed by substrate addition measured for 30 mins by Line-weaver burk plot method. The procedure, abridged: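 hMAO-B preincubated 30 min at 37°C with inhibitor at five concentrations. Working solution with tyramine at 20, 10, 5, 2.5, 1.25 and 0.625 µM then added, and fluorescence (Ex/Em 535/587 nm) followed for 30 min alongside an inhibitor-free run; quadruplicate. Inhibition type from Lineweaver-Burk plots; Ki from x-intercept of Vmax replotted against inhibitor concentration.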

On to `C#CCn1c(-c2ccc(C(=O)N/N=C/c3ccc(F)cc3)cc2)nc2ccccc21`, for which the “fold change (FC)” value in the series on Salmonella typhimurium [1] amounted to 0.89; in the series on Salmonella typhimurium [2], 0.46; with Salmonella typhimurium [3], 1.15; with Salmonella typhimurium [4], 0.69; in the series with Salmonella typhimurium [5] it was 1.46. Further, the IC50 was not below 1000 µM with NIH3T3 and 0.851 µM in series [6].
Regarding `C#CCn1c(-c2ccc(C(=O)N/N=C/c3cccnc3)cc2)nc2ccccc21`, the “fold change (FC)” value in the series on Salmonella typhimurium [1] was determined as 0.74; in the series on Salmonella typhimurium [2] it was 0.74; in the series with Salmonella typhimurium [3], 0.27; with Salmonella typhimurium [4] it was 0.84; in the series with Salmonella typhimurium [5], 0.33. For the same compound, the IC50 in the series on NIH3T3 was determined as 316 µM; in series [6], 9.59 µM. Further, the Ki in series [7] is 0.15 to 0.151 µM.

A word on the IC50: it is the concentration needed to halve the response being measured. The Ki is the equilibrium dissociation constant of an inhibitor or competing ligand from its target.
